Reference: PMC3749563 (British Journal of Cancer, 2013)

Legend:
[1] = single agent, 3 consecutive days per week schedule; ref Tolcher et al, 2012; cited from earlier work
[2] = test system: α1-acid glycoprotein and albumin; conditions: ref Wu et al, 2012; cited from earlier work
γ-secretase = conditions: ref Luistro et al, 2009; cited from earlier work
[3] = Dose-limiting toxicities and recommended phase II dose; type: in vivo, human; conditions: cediranib daily, in combination with RO4929097; highest dose level completed
[4] = test system: circulating VEGF-A, VEGF-C, SDF-1; test: Circulating biomarker evaluation; type: in vivo, human; conditions: after dosing with cediranib (with RO4929097), cycle 1
Procedure, shortened: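 Patients with advanced solid tumours. Blood was drawn before dosing on cycle 1 day 1, cycle 1 day 22 and cycle 2 day 1. Plasma VEGF-A, VEGF-B, VEGF-C, bFGF, SDF-1-alpha, IL-6 and IL-8 were measured by commercial ELISA kits following the manufacturer's protocol. Samples were run in duplicate, with a triplicate if values differed by more than 15%. Results were discarded unless at least two agreed within 15%.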

[5] = test system: VEGF receptors (VEGFR-1, VEGFR-2 and VEGFR-3), and c-Kit; conditions: ref Wedge et al, 2005; cited from earlier work

Row | SMILES | Daily dose at which reversible CYP3A4 autoinduction was detected [1] | Plasma protein binding [2] | γ-Secretase inhibition (γ-secretase) | Recommended phase II dose (RP2D) [3] [mg] | Change of circulating SDF-1 [4] | Change of circulating VEGF-A [4] | Change of circulating VEGF-C [4] | Inhibition of VEGF signalling [5]
1 | CC(C)(C(=O)NCC(F)(F)C(F)(F)F)C(=O)N[C@@H]1C(=O)Nc2ccccc2-c2ccccc21 [RO4929097] | above 24 mg | highly bound | potent and selective |  |  |  |  | 
2 | COc1cc2c(Oc3ccc4[nH]c(C)cc4c3F)ncnc2cc1OCCCN1CCCC1 [cediranib] |  |  |  | 30 | Increases | Increases | Increases | highly potent inhibitor
